According to ChEMBL document CHEMBL4004827, “Exploration of DAPI analogues: Synthesis, antitrypanosomal activity, DNA binding and fluorescence properties” (Eur J Med Chem, 2017):
Activity calls are given as the source filed them. No cut-off for these calls is given here.

Experiments:
[1] = Selectivity index, ratio of IC50 for rat L6 cells to IC50 for Trypanosoma brucei rhodesiense STIB900 bloodstream forms; type: toxicity; details: read-out: Ratio IC50
In short: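 Selectivity index calculated as IC50 in L6 cells divided by IC50 against T. b. rhodesiense STIB900.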

[2] = tested on: Trypanosoma brucei rhodesiense; assay: Potency index, ratio of DAPI IC50 to compound IC50 for Trypanosoma brucei rhodesiense STIB900 bloodstream forms; type: functional
[3] = tested on: Trypanosoma brucei rhodesiense; assay: Antitrypanosomal activity against Trypanosoma brucei rhodesiense STIB900 bloodstream forms after 70 hrs by Alamar blue assay; type: functional; details: STIB900, 70 h
In short: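 In vitro viability assay on T. b. rhodesiense strain STIB900; values are the average of duplicate determinations.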

[4] = tested on: Trypanosoma brucei rhodesiense; assay: Antitrypanosomal activity against Trypanosoma brucei rhodesiense STIB900 infected in NMRI mouse assessed as aparasitemic mouse at 5 mg/kg, ip for 4 consecutive days starting from day 3 post infection measured up to day 60 post infection relative to control; type: functional
In short: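 STIB900 acute-stage mouse model of T. b. rhodesiense infection; compound given intraperitoneally at 5 mg/kg daily for four consecutive days (4 × 5 mg/kg), 4 infected mice per group; cure rate reported as mice cured out of 4.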

[5] = Binding affinity to poly(dA-dT)n DNA (unknown origin) assessed as change in melting temperature at 0.3 molar ratio of compound:DNA by spectrophotometric analysis
In short: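 Thermal melting with poly(dA-dT) in CAC 10 buffer (10 mM cacodylic acid, 1 mM EDTA, 100 mM NaCl, pH 7.0), 1 cm quartz cuvettes, heated at 0.5 °C/min. DNA concentration set by absorbance at 260 nm; 0.3 mol compound per mol DNA, DNA alone as control. Tm taken from peak of first-derivative (dA/dT) curve; ΔTm = Tm complex − Tm free DNA.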

L6 = assay: Cytotoxicity against rat L6 cells; type: cell-based
[6] = Binding affinity to poly(dA-dT)n DNA minor groove (unknown origin) assessed as positive induced CD signal at 1:20 to 8:20 molar ratio of compound:DNA by CD spectroscopic analysis
In short: (§1)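 CD spectra recorded at 25 °C in MES 10 buffer (10 mM MES, 100 mM NaCl, 1 mM EDTA) over a series of compound-to-DNA ratios.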

Mus musculus = assay: Toxicity in NMRI mouse infected with Trypanosoma brucei rhodesiense STIB900 assessed as death at 5 mg/kg, ip for 4 consecutive days starting from day 3 post infection; type: organism-based; details: in vivo
In short: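 Acute-stage STIB900 mouse model, four infected mice per compound, given 5 mg/kg intraperitoneally once daily on four consecutive days (4 × 5 mg/kg). Deaths among treated mice were counted out of 4, alongside cure of survivors. Other protocol details follow an earlier report.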

[7] = Binding affinity to poly(dA-dT)n DNA minor groove (unknown origin) assessed as positive induced CD signal at 1:20 to 5:20 molar ratio of compound:DNA by CD spectroscopic analysis; in short: as §1

| Structure (SMILES) | IC50 [3] [µM] | ΔTm [5] [°C] | Activity [6] | Activity [7] | selectivity ratio [1] | Ratio IC50 [2] | Activity [4] | IC50 (L6) [µM] | Activity (Mus musculus) |
| --- | --- | --- | --- | --- | --- | --- | --- | --- | --- |
| N=C(N)c1ccc(-c2cc3ccc(C(=N)N)cc3[nH]2)nc1 | 0.024 | 22.1 | Active | – | 133 | – | 100% | 3.2 | – |
| N=C(N)c1ccc2cc(-c3ccc(C(=N)N)s3)[nH]c2c1 | 0.011 | 10 | – | – | 409 | 2 - 6 | – | 4.5 | – |
| Cc1cc(-c2cc3ccc(C(=N)N)cc3[nH]2)ccc1C(=N)N | 0.005 | > 26 | – | – | 3140 | 2 - 6 | 75% | 15.7 | – |
| N=C(N)c1ccc(-c2cc3cc(C(=N)N)ccc3[nH]2)cc1 | – | 19.2 | – | – | – | – | – | – | – |
| N=C(N)c1ccc2cc(-c3ccc(C(=N)N)o3)[nH]c2c1 | 0.009 | 11 | – | – | 800 | 2 - 6 | inactive | 7.2 | Toxic |
| COc1ccc(-c2cc3ccc(C(=N)N)cc3[nH]2)cc1 | 4.87 | 12.6 | – | – | 6 | – | – | 29 | – |
| N=C(N)c1ccc(-c2cc3ccc(C(=N)N)cc3[nH]2)cc1 [DAPI] | – | > 27 | – | Active | 48 | – | – | – | – |
| COc1cc(C(=N)N)ccc1-c1cc2ccc(C(=N)N)cc2[nH]1 | 0.006 | > 26 | – | Active | 4880 | 2 - 6 | 100% | 29.6 | – |

Now from value to compound, other results behind:

| IC50 [3] [µM] | ΔTm [5] [°C] | Activity [6] | Activity [7] | Structure (SMILES) | selectivity ratio [1] | Ratio IC50 [2] | Activity [4] | IC50 (L6) [µM] | Activity (Mus musculus) |
| --- | --- | --- | --- | --- | --- | --- | --- | --- | --- |
| 0.003 | 15.3 | – | – | N=C(N)c1ccc2cc(-c3ccc(C(=N)N)nc3)[nH]c2c1 | 667 | 2 - 6 | 25% | 2 | – |
| 0.005 | 12.1 | – | – | N=C(N)c1ccc2[nH]c(-c3ccc(C(=N)N)nc3)cc2c1 | 394 | 2 - 6 | 25% | 1.8 | – |
| 0.004 | > 26 | – | – | N=C(N)c1ccc(-c2cc3cc(C(=N)N)ccc3[nH]2)nc1 | 5320 | 2 - 6 | 100% | 21.3 | – |
| 0.003 | 15.3 | – | – | Cc1cc(-c2cc3cc(C(=N)N)ccc3[nH]2)ccc1C(=N)N | 7830 | 2 - 6 | 75% | 23.5 | – |
| 0.003 | 21.4 | – | Active | N=C(N)c1ccc2[nH]c(-c3ccc(C(=N)N)o3)cc2c1 | 900 | 2 - 6 | 100% | 2.7 | – |
